Wnt act: Wnt/beta-catenin pathway activators, primary screen, cell-based, plate reader, single point. Wnt/beta-catenin reporter cell assay, activator. activation, % at 9.35 µM. 300,000 compounds, 1.2% hits; in the data active means activation above about 30%, passing the limit was not always enough;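 further: 0% = neutral control wells and 100% = positive control wells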
SR-BI HDL uptake: inhibitors of SR-BI mediated HDL lipid uptake, primary screen, ldlA[mSR-BI] cells, fluorescence, single point. AID 488896, 2010. 320,000 compounds, 0.96% hits. ldlA[mSR-BI] CHO cells, DiI-HDL uptake fluorescence, 3 h. inhibition, % at 12.5 µM;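 active means mean replicate inhibition of at least 70% and a set share of replicates each scoring 70 or more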;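 further: 0% = median of neutral control wells and 100% = median of positive control wells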
Target sequence (Q61009 whole entry, looked up): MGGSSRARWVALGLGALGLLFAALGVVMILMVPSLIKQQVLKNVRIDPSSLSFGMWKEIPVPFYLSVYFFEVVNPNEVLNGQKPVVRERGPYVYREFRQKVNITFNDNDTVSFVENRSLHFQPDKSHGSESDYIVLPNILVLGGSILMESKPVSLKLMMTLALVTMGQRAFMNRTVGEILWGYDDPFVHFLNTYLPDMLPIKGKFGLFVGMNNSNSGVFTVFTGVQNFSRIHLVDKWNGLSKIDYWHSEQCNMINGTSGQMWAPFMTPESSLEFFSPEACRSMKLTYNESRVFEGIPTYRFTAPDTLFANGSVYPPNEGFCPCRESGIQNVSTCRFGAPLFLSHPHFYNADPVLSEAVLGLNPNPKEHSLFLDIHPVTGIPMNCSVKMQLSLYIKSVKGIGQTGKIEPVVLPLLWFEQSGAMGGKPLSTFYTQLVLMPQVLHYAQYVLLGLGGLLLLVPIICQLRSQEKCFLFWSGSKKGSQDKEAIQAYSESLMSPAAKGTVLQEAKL
HSF1 activator: HSF-1 activators, primary screen, NIH3T3-HGL cells, MG132 stress, luminescence, single point | NIH3T3-HGL HSF-1 luciferase reporter, 8 h; 100% = twice DMSO control signal | activation, % at 9 µM | 300,000 compounds, 1.7% hits | AID 504408, 2011;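 active means mean replicate activation of at least 50% with a set share of replicates each reaching 50%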;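 further: 0% = median of the neutral control wells and 100% = twice that signal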
SR-BI uptake up: activators of SR-BI mediated DiI-HDL uptake, primary screen, ldlA[mSR-BI] CHO cells, DiI fluorescence; 3 h; 100 = double the neutral-control signal; activation, % at 12.5 µM; 320,000 compounds, 0.096% hits; AID 504775, 2011;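 active means mean replicate activation of at least 60% and every replicate at or above 60%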;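 further: 0% = median plate neutral-control signal and 100% = twice that signal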
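Test system: SR-BI-overexpressing, LDLR-lacking CHO cells. Measured by: DiI fluorescence, bottom read. Medium: Ham's F12 with 0.5% BSA, HEPES 25 mM, pH 7.4. Timing: 3 h uptake period with compound, 37 °C.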
MITF act: activators of MITF-driven TRPM1 promoter reporter, primary screen, cell-based, SK-MEL-5, luciferase, single point; SK-MEL-5 TRPM1-promoter luciferase, 24 h; % of positive control, neutral wells = 0; activation, % at 12.5 µM; 300,000 compounds, 0.75% hits;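 active means mean activation of at least 80% with every replicate also reaching 80%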;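 further: 0% = neutral control wells and 100% = parthenolide positive control wells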
An asterisk follows results filed as active; nt = no result shown. Rows were chosen to be rich in hits. Some 3.6% of all compounds tested hit in one or more screens of this group.

SMILES	Wnt act	SR-BI HDL uptake	HSF1 activator	SR-BI uptake up	MITF act
COc1ccc(N2C(=O)c3ccccc3C2=O)cc1	1	2	32	-2	-5
Oc1ccc(-c2nnc(SCC3CCCCC3)o2)cc1	53*	11	19	-11	nt
O=C(COc1ccc(S(=O)(=O)N2CCOCC2)cc1)N1CCOCC1	1	-23	nt	23	-5
CCCCCCCCN1C(=O)[C@H](CC(=O)NCCC(C)C)C[C@@]2(C(=O)OC)CCCCC=C12	-4	nt	nt	nt	nt
CCOCCn1c(=NC(=O)/C=C/c2ccccc2Cl)sc2cc(NC(C)=O)ccc21	-6	71*	-31	-71	-9
COc1cccc(CNC(=O)CCC2CCCN(C(=O)c3cc4ccccc4o3)C2)c1 (configuration not stated)	25	9	48	-9	84*
C#CCNC(=O)C[C@H]1C[C@@]2(C(=O)OC)C(=C[C@H](C(C)(C)C)O[C@@H]2C)N(Cc2ccc3c(c2)OCO3)C1=O	1	nt	nt	nt	nt
CCOc1cc(N2CCOCC2)c(OCC)cc1NC(=O)c1cc(S(=O)(=O)N2CCOCC2)ccc1Cl	-2	34	nt	-34	-4
CCNc1nc(N)nc(Oc2ccc(C(=O)OC)cc2)n1	18	5	34	-5	87*
Cc1ccc(S(=O)(=O)CCN2CCC(O)(c3ccccc3)CC2)cc1	0	-14	38	14	-6
CCOC(=O)c1ccc(NC(=S)N(Cc2cccnc2)Cc2ccco2)cc1	-1	12	-17	-12	-3
CCOC(=O)/C(C#N)=C/c1c(N2CCN(c3ccccc3)CC2)nc2ccccn2c1=O	13	6	93*	-6	5
COc1ccc(/C=C2\CCC/C(=C\c3ccc(OC)c(OC)c3OC)C2=O)c(OC)c1OC	-2	74*	53*	-74	0
C[C@@H]1CN([C@H](C)CO)C(=O)c2cc(NC(=O)Nc3ccc(C(F)(F)F)cc3)ccc2O[C@H]1CN(C)S(=O)(=O)c1ccc(Cl)cc1	-9	-73	nt	73*	-14
CN1C(=O)C(C)(C)c2cc(S(=O)(=O)N3CCC(C(=O)NCc4ccc(Cl)cc4)CC3)ccc21	-1	-30	66*	30	10
NC(=O)CCC(NC(=O)OCc1ccccc1)C(=O)OCC(=O)c1ccccc1 (configuration not stated)	3	nt	nt	nt	nt
CC1CC(C)CN(C(=O)/C=C/c2ccc([N+](=O)[O-])s2)C1 (configuration not stated)	4	nt	75*	nt	-81
CCc1ccc(C(O)c2ncc(-c3ccccc3Cl)[nH]2)cc1 (configuration not stated)	-4	nt	nt	nt	nt
Cc1nn(C(=O)c2cccs2)c(N)c1-c1ccccc1	47*	22	26	-22	90*
Cc1[nH]c(=O)[nH]c(=O)c1CCSSCCc1c(C)[nH]c(=O)[nH]c1=O	15	nt	nt	nt	nt
C/C(=N\NC(=O)c1ccco1)c1ccc(NC(=O)c2ccccc2)cc1	3	34	94*	-34	70
O=C(CCC(=O)c1cccs1)c1cccs1	14	-3	55*	3	nt
O=C1c2ccccc2/C(=C\c2ccc(Br)nc2)N1c1ccccc1	-1	nt	nt	nt	nt
O=CC1=C(N2CCOCC2)/C(=C/c2ccc(Cl)cc2)CC1	1	22	3	-22	-9
Nc1[nH]c(C(=O)c2ccccc2)c(-c2ccncc2)c1C(=O)NCCc1c[nH]c2ccccc12	-1	nt	nt	nt	nt
SMILES	Wnt act	SR-BI HDL uptake	HSF1 activator	SR-BI uptake up	MITF act
CCOC(=O)C1=CCCN(S(=O)(=O)c2ccc(C)cc2)C1	-1	nt	nt	nt	nt
O=[N+]([O-])c1ccccc1/C=C/C=N/Nc1nc(N2CCCCC2)nc(N2CCCCC2)n1	0	79*	4	-79	-21
Cc1ccc(NC(=O)c2cc(-c3cccs3)on2)cc1C	39*	nt	27	nt	99*
COc1ccccc1/C=C1\SC(=S)N(CCC(=O)Nc2cc(C)on2)C1=O	-1	nt	9	nt	-4
Cc1nonc1CN(C)C(=O)c1cc(COc2ccc(F)cc2Cl)on1	11	41	21	-41	34
CC(C)C[C@H]1CN(CCCC[C@@H]2CNC(=O)C(=O)N2Cc2ccccc2)C(=O)C(=O)N1CCc1ccc(O)cc1	-2	nt	nt	nt	nt
COc1cc(C(=O)NCCOc2ccc(Cl)cc2)ccc1OCc1c(C)noc1C	-8	84*	nt	-84	-9
COc1ccc(C2=Nn3c(nnc3-c3ccccc3F)SC2)cc1OC1CCOC1 (configuration not stated)	1	6	nt	-18	-24
CCN(CC)S(=O)(=O)c1ccc(N2CCc3ccccc3C2)nc1	1	-1	73*	1	31
O=C(c1ccco1)N1N=C(c2ccc(Cl)cc2)CC1c1ccco1 (configuration not stated)	2	2	3	-2	2
CCOC(=O)c1c(-c2ccc(OC)cc2)csc1NC(=O)COc1ccc2c(C)cc(=O)oc2c1	-4	73*	-6	-73	15
CCSc1ncccc1C(=O)N[C@@H](CCSC)C(=O)OC	45*	nt	-3	nt	nt
CCC1(CCC(C)C)SC(N)=NC1=O (configuration not stated)	-4	5	nt	-5	4
CCCCOCC1CN(CCCC)S(=O)(=O)c2c(NCc3cc(OC)c(OC)c(OC)c3)cccc2O1 (configuration not stated)	-5	nt	nt	nt	nt
COc1cc(Cl)c(NC2=CC(=O)C(=O)c3ccccc32)c(OC)c1	0	90*	nt	-90	-96
O=C(Nc1ccc(NC(=O)c2ccco2)nc1)c1ccco1	-4	6	3	-6	-2
CC1(C)CC(=O)c2cc(OCC(=O)O)ccc2O1	-4	-5	-1	5	1
O=C(Nc1ccc(Nc2ccccc2)cc1)c1ccco1	nt	14	67*	-14	59
C=CCOc1ccc(/C=C2\SC(=S)N(N3CCOCC3)C2=O)cc1	42*	7	8	-7	nt
CCc1ccccc1NC1=NCC(=O)N1C1CCCCC1	nt	nt	59*	nt	-9
CCCS(=O)(=O)NC(=O)C1(C)CCN(C(=O)c2ccc(OC)cc2OC)C1 (configuration not stated)	-1	nt	nt	nt	nt
CCC1(CC)NC(=O)N(CC(=O)OC(C)C(=O)Nc2cc([N+](=O)[O-])ccc2OC)C1=O (configuration not stated)	-3	74*	2	-74	-7

Bioassay records from PubChem BioAssay.
